Assay outcomes as filed in PubChem BioAssay.
TRPC6 inhibitor = blocks the mouse TRPC6 cation channel | Q61143 | HEK293-TRPC6, membrane potential dye, ACh-evoked depolarization; active compounds read low | B-score at 10 µM | 310,000 tested, 1.1% active | AID 2553;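 active = B-score under library mean minus 3 SD, initial fluorescence not abnormally high, positive integrated signal ratio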;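 also: B-score derived from integrated fluorescence ratio over the kinetic read; more negative B-score means stronger inhibition of depolarization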
TRPC6 act = mouse TRPC6 channel activation; Q61143; HEK293-TRPC6 membrane potential dye fluorescence; active compounds read high; B-score at 10 µM; 310,000 tested, 0.13% active; AID 2550;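 active = B-score of the integrated fluorescence ratio above library mean plus 3 SD, and starting fluorescence ratio within library mean plus 5 SD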;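 also: higher score means more depolarization so channel activation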
TRPC4 agonist = TRPC4 (mouse) channel activation. HEK293 TRPC4beta/mu-opioid, Fluo4 calcium fluorescence; active compounds read high. Q9QUQ5. B-score at 10 µM. 310,000 tested, 0.49% active;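 active = B-score above 5 SD of library B-scores, and initial fluorescence ratio not above library mean plus 5 SD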;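 also: positive B-score marks a calcium rise read as TRPC4 activation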
Target sequence (Q9QUQ5 whole entry, looked up): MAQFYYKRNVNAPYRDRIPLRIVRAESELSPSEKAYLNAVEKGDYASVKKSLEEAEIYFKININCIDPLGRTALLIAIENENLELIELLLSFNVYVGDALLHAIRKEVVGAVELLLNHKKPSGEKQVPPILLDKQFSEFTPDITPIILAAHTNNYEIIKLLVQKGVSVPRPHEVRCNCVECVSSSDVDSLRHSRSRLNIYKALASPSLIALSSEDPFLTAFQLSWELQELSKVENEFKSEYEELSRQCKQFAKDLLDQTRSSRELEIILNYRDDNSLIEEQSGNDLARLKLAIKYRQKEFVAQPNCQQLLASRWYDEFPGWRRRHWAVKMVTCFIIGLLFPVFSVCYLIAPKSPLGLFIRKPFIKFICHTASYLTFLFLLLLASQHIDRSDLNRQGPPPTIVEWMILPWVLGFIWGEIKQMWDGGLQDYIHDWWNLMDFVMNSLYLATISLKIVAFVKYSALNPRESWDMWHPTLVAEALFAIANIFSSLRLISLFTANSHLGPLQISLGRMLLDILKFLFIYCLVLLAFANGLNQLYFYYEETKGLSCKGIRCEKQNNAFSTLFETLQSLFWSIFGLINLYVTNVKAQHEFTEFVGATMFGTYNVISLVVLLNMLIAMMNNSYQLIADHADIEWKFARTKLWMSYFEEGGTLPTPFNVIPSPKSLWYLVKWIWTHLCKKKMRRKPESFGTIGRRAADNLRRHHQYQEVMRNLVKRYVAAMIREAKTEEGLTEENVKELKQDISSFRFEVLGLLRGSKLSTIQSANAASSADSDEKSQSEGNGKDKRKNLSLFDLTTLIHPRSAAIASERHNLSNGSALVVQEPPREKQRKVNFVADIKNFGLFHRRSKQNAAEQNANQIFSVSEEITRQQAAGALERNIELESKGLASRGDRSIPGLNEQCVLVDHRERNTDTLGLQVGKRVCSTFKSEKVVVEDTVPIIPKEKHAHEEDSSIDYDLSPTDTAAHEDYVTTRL
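Technique: kinetic Fluo4 calcium fluorescence; Test system: TRPC4beta and mu-opioid receptor HEK293 stable cells; Measure: B-scored integrated calcium fluorescence ratio; Benchmarks: low control buffer alone, high control maximal DAMGO; Schedule: 45 min room-temperature Fluo4 loading, 110 s read.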
TRPC4 block = blocks the mouse TRPC4 cation channel | 300,000 tested, 0.39% active | HEK293 TRPC4beta/mu-opioid, DAMGO-evoked Fluo4 calcium flux; active compounds read low | Q9QUQ5 | B-score at 10 µM;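 active = B-score over 3 SD under the library average, no early fluorescence shift, positive overall ratio signal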
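Assay system: Stable TRPC4beta/mu-opioid receptor HEK293 cells | Reagent: DAMGO in two steps, submaximal then maximal | Compound dosing: Single concentration per test compound | Signal: Fluo4 Ca2+ flux fluorescence | Evaluation: Per-well B score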
TRPC4 potent = allosterically enhances the mouse TRPC4 cation channel; Q9QUQ5; HEK293 TRPC4beta/mu-opioid, DAMGO EC20, Fluo-4 Ca2+ flux; active compounds read high; B-score at 10 µM; 310,000 tested, 0.42% active; AID 2227;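 active = B-score of calcium response area above 5 SD of library B-scores, with initial fluorescence ratio within 5 SD of library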;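 also: B-score of integrated fluorescence ratio over time as area under calcium response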
TRPC4 sel inh 2 = mouse TRPC4 off-target activity of TRPC6 inhibitors, second screen; 920 tested, 42% active; inhibition, % at 10 µM; shares compounds with TRPC6 inhibitor; AID 2776; HEK293 TRPC4/MOR, membrane potential dye fluorescence; channel activated by saturating DAMGO dose;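 active = compounds whose fluorescence signal differed from control wells by over 3 SD, either direction, in both duplicate plates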
TRPC4 spec = selectivity of TRPC6 inhibitors: effect on mouse TRPC4; HEK293 TRPC4/mu-opioid, membrane potential fluorescence; shares compounds with TRPC6 inhibitor; 920 tested, 61% active; activity change, negative = inhibition, % at 10 µM;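 active = rise or fall in signal beyond 3 SD of buffer-only wells in both replicate plates, either sign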;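 also: integrated kinetic ratio of fluorescence range over baseline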
HEK293 MPD ctr 2-1 = second counter-screen for TRPC6 inhibitors: parental HEK293 cells; shares compounds with TRPC6 inhibitor; parental HEK293 membrane potential dye fluorescence; maximal acetylcholine challenge after compound addition; signal change vs control, % at 10 µM; 920 tested, 31% active;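 active = membrane potential signal moving either way by over 3 SD of the maximum-effect control, in both duplicate plates, meaning non-specific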
HEK293 MPD ctr-1 = counter-screen for TRPC6 inhibitors: effect in parental HEK293 cells. shares compounds with TRPC6 inhibitor. parental HEK293 membrane potential dye fluorescence. membrane potential signal change, % at 10 µM. 920 tested, 60% active. AID 2780;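 active = membrane potential signal shifting up or down by more than 3 SD of buffer-only wells, on both duplicate plates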
HEK293 MPD ctr-2 = checks TRPC6 modulator effects in parental HEK293 cells; membrane potential signal change, % at 10 µM; shares compounds with TRPC6 inhibitor; 2,400 tested, 51% active; membrane potential dye fluorescence; AID 488924;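 active = membrane potential signal moves up or down beyond 5 SD from buffer-only wells, on both duplicate plates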
HEK293 MPD ctr 2-2 = second counter-screen for TRPC6 modulators: effect in parental HEK293 cells; AID 488926; 2,400 tested, 14% active; membrane potential dye fluorescence; after compound, maximal acetylcholine stimulation; inhibition, % at 10 µM; shares compounds with TRPC6 inhibitor;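 active = membrane potential signal drops by more than 5 SD from the mean control signal, in both duplicate plates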;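 also: plate controls were acetylcholine ECmax control wells for no effect and buffer only wells for full effect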
TRPC4/MOR mod = mouse TRPC4 off-target activity of TRPC6 modulators. percent change from control (negative = decrease, positive = increase), % at 10 µM. 2,400 tested, 69% active. HEK293 TRPC4/mu-opioid, membrane potential fluorescence. shares compounds with TRPC6 inhibitor;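 active = membrane potential signal moved up or down beyond 5 SD of buffer control wells, in both duplicate plates, actives on both sides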;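 also: plate controls were assay buffer wells for no effect and DAMGO maximal-effect wells for full effect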
TRPC4/MOR inh 2 = second check of whether TRPC6 modulators also affect mouse TRPC4. shares compounds with TRPC6 inhibitor. HEK293 TRPC4/mu-opioid, membrane potential dye fluorescence; stimulated with maximal-effect DAMGO. 2,400 tested, 55% active. inhibition, % at 10 µM. AID 488928;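 active = drop in membrane potential signal beyond 5 SD of the control wells in both duplicate plates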;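 also: TRPC4 counter screen for TRPC6 hits run under conditions tuned for TRPC6 not TRPC4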
TRPC6 inh conf = mouse TRPC6 inhibitor confirmation | shares compounds with TRPC6 inhibitor | HEK293-TRPC6, membrane potential dye, ACh-evoked depolarization | 3,300 tested, 43% active | inhibition, % at 10 µM | AID 488960;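 active = fluorescence ratio falls more than 5 SD below the full-stimulation control mean, in both duplicate runs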;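 also: integrated fluorescence ratio of peak minus minimum over baseline after agonist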
TRPC6 act conf = mouse TRPC6 activator confirmation; shares compounds with TRPC6 inhibitor; HEK293-TRPC6 membrane potential dye fluorescence, FDSS; activation, % at 10 µM; 2,800 tested, 11% active; AID 488961;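 active = ratio signal rise beyond 5 SD above unstimulated control wells' mean, seen in both duplicate runs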;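 also: plate controls were buffer EC0 wells for no effect and acetylcholine ECmax response for full effect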
An asterisk follows results filed as active; i = inactive; nt = no result shown. Compounds with a hit are over-represented: about 2.3% of the library has one in this group of screens.

SMILES	TRPC6 inhibitor	TRPC6 act	TRPC4 agonist	TRPC4 block	TRPC4 potent	HEK293 MPD ctr-2	HEK293 MPD ctr 2-2	TRPC4/MOR mod	TRPC4/MOR inh 2	TRPC6 inh conf	TRPC6 act conf	others
CCOC(=O)C1=C(C)OC(N)=C(C#N)C1c1cc2c(cc1Br)OCO2 (configuration not stated)	-5.2*	i	i	i	i	i	i	i	i	i	i
CC12CCC(C(=O)Nc3c(Cl)cccc3Cl)(C(Br)C1=O)C2(C)C (configuration not stated)	-6.2*	i	i	i	i	i	i	i	i	i	i
Fc1ccc(NC(=S)Nc2ccccc2OC(F)F)cc1Cl	-6.5*	i	i	i	i	i	i	i	35%*	i	i
CN(C)CCCN(C(=O)c1ccc([N+](=O)[O-])s1)c1nc2cc3c(cc2s1)OCCO3	i	i	i	i	i	nt	nt	nt	nt	nt	nt
Nc1nc(N2CCN(C/C=C/c3ccccc3)CC2)nc2ccccc12	-6.7*	i	i	i	i	nt	nt	nt	nt	88%*	i	TRPC4 sel inh 2=18%*;TRPC4 spec=-21%*;HEK293 MPD ctr 2-1=i;HEK293 MPD ctr-1=i
O=C(NCCN1C(=O)S/C(=C\c2ccc(Cl)c([N+](=O)[O-])c2)C1=O)C1=COCCO1	i	i	i	i	i	nt	nt	nt	nt	nt	nt
Cc1cccc(NC(=S)N(CCN(C)C)Cc2cccs2)c1	i	i	i	i	i	nt	nt	nt	nt	nt	nt
CCCN(CCC)CCCNc1ccc(C(=O)Nc2cccc(OC)c2)cc1[N+](=O)[O-]	-7.3*	i	i	i	i	nt	nt	nt	nt	i	i	TRPC4 sel inh 2=55%*;TRPC4 spec=-18%*;HEK293 MPD ctr 2-1=i;HEK293 MPD ctr-1=i
O=C(NCCCN1CCOCC1)C(=O)N/N=C/c1ccc(F)cc1	i	i	i	i	i	nt	nt	nt	nt	nt	nt
COC(=O)C1=C(COc2ccccc2)NC(=O)NC1c1ccc(Br)cc1 (configuration not stated)	i	i	i	i	i	nt	nt	nt	nt	nt	nt
CN(CCc1ccccc1)C1CCCN(S(=O)(=O)CC(F)(F)F)C1 (configuration not stated)	i	i	i	i	i	nt	nt	nt	nt	nt	nt
COc1ccc(C(=O)C(c2ccccc2)N2CCOCC2)cc1 (configuration not stated)	i	i	i	i	i	nt	nt	nt	nt	nt	nt
CC(=NCCCn1ccnc1)c1c(C)[nH]n(-c2ccc([N+](=O)[O-])cc2)c1=O	-5.5*	i	i	i	i	-208%*	i	-42%*	37%*	i	i
Nc1ccccc1Sc1c[nH]c2ccccc12	i	i	i	i	i	nt	nt	nt	nt	nt	nt
COc1ccc2ccccc2c1CNCc1ccc(C)cc1	-8*	i	i	i	i	nt	nt	nt	nt	62%*	nt	TRPC4 sel inh 2=50%*;TRPC4 spec=52%*;HEK293 MPD ctr 2-1=i;HEK293 MPD ctr-1=22%*
O=C(Nc1ccc(C2=NCCN2)cc1)c1ccc(C(=O)Nc2ccc(C3=NCCN3)cc2)c(Cl)c1	i	16*	i	i	i	307%*	i	54%*	i	i	154%*
CC(C)C(=O)Nc1cc2c3c(c1)CCC(=O)N3CCC2	i	i	i	i	i	nt	nt	nt	nt	nt	nt
COc1ccccc1CCn1c(N)cc(=O)[nH]c1=O	i	i	i	i	i	nt	nt	nt	nt	nt	nt
CSc1ccc(S(=O)(=O)N2CCC(C(=O)Nc3ccccc3C(F)(F)F)CC2)cc1	i	i	i	i	i	nt	nt	nt	nt	nt	nt
Cn1cc(C(=O)N/N=C/C2=C(N3CCOCC3)C(=C\c3ccccc3)/CC2)ccc1=O	i	i	i	i	i	nt	nt	nt	nt	nt	nt
Cc1cc(N2CCN(C(=O)c3ccco3)CC2)c2ccccc2n1	-6.4*	i	i	i	i	-168%*	i	-29%*	28%*	i	i
Cc1ccc(-n2cccn2)c(CN2CCCC(C(=O)c3ccc4c(c3)OCO4)C2)c1 (configuration not stated)	-6.8*	i	i	-8*	i	190%*	i	14%*	83%*	53%*	nt
COC(=O)c1cc(-c2ccccc2)n(CCN)c1C	i	i	i	i	i	nt	nt	nt	nt	nt	nt
CCNc1c2c(nc3ccccc13)CC(C)(C)CC2=O	-7.8*	i	i	i	i	nt	nt	nt	nt	i	i	TRPC4 sel inh 2=65%*;TRPC4 spec=i;HEK293 MPD ctr 2-1=i;HEK293 MPD ctr-1=-138%*
Cc1ccc2nc(C)cc(NCCO)c2c1	-8.4*	i	i	i	i	-282%*	81%*	-48%*	54%*	58%*	i
COc1ccccc1NC(=O)N1CCCC(CNC(=O)c2ccccc2Cl)C1 (configuration not stated)	i	i	i	i	i	nt	nt	nt	nt	nt	nt
COC(=O)c1cccc2c1-c1ccccc1/C2=N\NC(N)=O	i	i	i	i	i	nt	nt	nt	nt	nt	nt
COc1cccc(NC(=O)C(NC2CCCC2)c2ccccc2)c1 (configuration not stated)	-9.6*	i	i	i	i	nt	nt	nt	nt	i	nt	TRPC4 sel inh 2=i;TRPC4 spec=12%*;HEK293 MPD ctr 2-1=245%*;HEK293 MPD ctr-1=9.7%*
O=C(CSc1nnc(C2CC2)n1Cc1ccccc1)c1cc2ccccc2o1	-5.2*	i	i	i	i	169%*	i	24%*	i	i	nt
